The values that follow come from ChEMBL document CHEMBL3421606, “Organoselenocyanates and symmetrical diselenides redox modulators: Design, synthesis and biological evaluation” (Eur J Med Chem, 2015).

Data set [1] in a line: Antioxidant activity assessed as glutathione peroxidase like activity after 3 mins by spectrophotometry. Format: physicochemical. Conditions: 0.05 h; call rule not given here. In short, it runs like this: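 NADPH-glutathione reductase coupled assay in 50 mM phosphate buffer with 0.1% Triton X-100, plus glutathione, glutathione reductase and NADPH. Compound at 41 µM; reaction started with 0.8 mM H2O2. A340 recorded over 3 min to give ΔA/min, background-corrected for H2O2+GSH and for compound colour. Ebselen 41 µM as reference.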

Data set [2] is described as follows: Antioxidant activity assessed as DPPH free radical scavenging activity after 30 mins by spectrophotometry. The format is physicochemical. The conditions noted are these: 0.5 h. The gist of the method: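 Compounds in methanol at 1 mg/ml. 200 µL added to 0.4 ml of 0.1 mM DPPH in methanol. Kept 30 min in the dark, then absorbance read at 517 nm against a blank (methanol, no DPPH). Scavenging % = (A blank − A sample)/A blank x 100. Ascorbic acid and ebselen served as reference antioxidants.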
(In general: The DPPH test is a chemical assay of radical scavenging.)

Another data set concerns HepG2. In words: Cytotoxicity against human HepG2 cells after 48 hrs by MTT assay. Format: functional, cell-based. In short, it runs like this: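 HepG2 grown in DMEM with 10% calf serum at 37 °C. Seeded at 50,000 cells/mL, grown 2 days, then serial compound dilutions added for 48 h at 37 °C, 10% CO2. MTT at 0.5 mg/mL final for 2 h; formazan dissolved in DMSO and read at 590 nm. IC50 = concentration giving 50% of untreated-control absorbance, from dose-response curves, mean of two parallel experiments. 5-FU as reference.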
Background: Tetrazolium dyes change colour on reduction, which living cells bring about.

Data set [3] is described as follows: Antioxidant activity assessed as bleomycin-Fe2+-induced DNA degradation after 1 hr by spectrophotometry. Format: physicochemical. In short, it runs like this: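 Mix of calf thymus DNA 0.5 mg/ml, bleomycin sulfate 0.05 mg/ml, MgCl2 5 mM, FeCl3 and test compound 2 mM, held 1 h at 37 °C. Stopped with EDTA, then 1% TBA and 25% HCl added, heated 80 °C 30 min. Cooled and centrifuged; TBA-reactive substances read at 532 nm as MDA equivalents. Ascorbic acid as reference. Means of 3 replicates.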

In data set [4] the test system is Staphylococcus aureus. Briefly: Antimicrobial activity against Staphylococcus aureus assessed as diameter of inhibition zone after 2 days by agar diffusion assay relative to ampicillin. Further details: concentration or dose not given beside the values. Format: functional. The gist of the method: (§1)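 Agar diffusion with 6 mm discs carrying 20 µL of 1 mg/ml compound on nutrient agar seeded with 1x10^8 CFU/mL bacteria, incubated at 30°C. Ampicillin run the same way at the same concentration. % activity index = inhibition zone of compound / inhibition zone of ampicillin x 100.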
(In general: A growth-free zone around the sample is the usual read-out of agar diffusion tests.)

In data set [5] the test system is Staphylococcus aureus. In words: Antimicrobial activity against Staphylococcus aureus assessed as diameter of inhibition zone after 2 days by agar diffusion assay. The format is functional. The gist of the method: (§2)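 Agar well/disc diffusion. 100 µL of suspension, 1x10^8 CFU/mL bacteria on nutrient agar or 1x10^4 spores/mL C. albicans on potato dextrose agar. 6 mm paper discs soaked with 20 µl of 1 mg/ml compound (20 µg per disc), incubated at 30°C. Inhibition zone diameter (mm) read after 1 and 2 days. Ampicillin (bacteria) and clotrimazole (fungus) controls at the same concentration.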

The subject of the next data set is Candida albicans. In words: Antimicrobial activity against Candida albicans assessed as diameter of inhibition zone after 1 day by agar diffusion assay. The format is functional. In short, it runs like this: as §2
The subject of data set [6] is Escherichia coli. In words: Antimicrobial activity against Escherichia coli assessed as diameter of inhibition zone after 2 days by agar diffusion assay. Format: functional. The gist of the method: as §2
Data set [7] relates to Escherichia coli. Briefly: Antimicrobial activity against Escherichia coli assessed as diameter of inhibition zone after 2 days by agar diffusion assay relative to ampicillin. The format is functional. In short, it runs like this:
as §1

Setting [8] is: Homo sapiens, HepG2, 48 h, read-out: IC50.

Consider `N#C[Se]c1ccc(-n2[se]c3ccccc3c2=O)cc1`, for which the Activity result in data set [1] is “Not Active”; in data set [2], “Active”. In the data set with HepG2 (setting [8]), the IC50 is 64 µM. The OD in data set [3] is listed as 0.09.
On the same counts, the results for `CC(C)C(C(=O)NC(C)(C)C)N(CCc1c[nH]c2ccccc12)C(=O)c1ccccc1[Se][Se]c1ccccc1C(=O)N(CCc1c[nH]c2ccccc12)C(C(=O)NC(C)(C)C)C(C)C` (stereo not drawn) are “Active”, “Not Active”, 45 µM and 0.07.
As for `Cc1ccc(C(C(=O)NC(C)(C)C)N(CCc2c[nH]c3ccccc23)C(=O)c2ccccc2[Se][Se]c2ccccc2C(=O)N(CCc2c[nH]c3ccccc23)C(C(=O)NC(C)(C)C)c2ccc(C)cc2)cc1` (stereo not drawn), the Activity result in data set [1] is on record as “Active”; in data set [2], “Not Active”. For the same compound, the IC50 result in the data set with HepG2 (hepg2) is given as “Not Active”. The OD in [3] turned out to be 0.073. For the same compound, the Activity_index in the data set on Staphylococcus aureus [4] was 55%. The “diameter of the inhibition zone (DIZ)” value in the data set with Staphylococcus aureus [5] turned out to be 12 mm.
Take `CC(C)C(C(=O)NC(C)(C)C)N(Cc1ccccc1)C(=O)c1ccccc1[Se][Se]c1ccccc1C(=O)N(Cc1ccccc1)C(C(=O)NC(C)(C)C)C(C)C` (stereo not drawn): the results for the Activity result in data set [1] and in [2] were “Active” and “Not Active”, respectively. Besides, the IC50 result with HepG2 (hepg2) is given as “Not Active”. In data set [3], the OD was found to be 0.073.
Take `N#C[Se]c1ccc(NC(=O)/C=C\C(=O)O)cc1`: the result in data set [2] was Active. In addition, the IC50 in the data set on HepG2 (setting [8]) was 5 µM. In addition, the results for the “diameter of the inhibition zone (DIZ)” value in the data set on Candida albicans and in the data set with Staphylococcus aureus [5] were 27 mm and 16 mm, respectively. Moreover, the OD in data set [3] stood at 0.051. For the same compound, the Activity_index with Staphylococcus aureus [4] came out at 73%.
As for `N#C[Se]c1ccc(N2C(=O)C=CC2=O)cc1`, the Activity entry in data set [1] is given as “Active”; in data set [2] it was “Not Active”. The IC50 in the data set on HepG2 (setting [8]) came out at 0.6 µM. In addition, the OD in [3] stood at 0.082.
With `N#C[Se]c1ccc(NC(=O)CCC(=O)O)cc1`, in [2], the result was Active. In addition, the IC50 result with HepG2 (hepg2) was “Not Active”. Besides, the OD in data set [3] is on record as 0.053. For the same compound, the Activity_index in the data set on Staphylococcus aureus [4] stood at 68%. Moreover, the “diameter of the inhibition zone (DIZ)” value in the data set on Staphylococcus aureus [5] was 15 mm.
As for `N#C[Se]c1ccc(N2C(=O)CCC2=O)cc1`, in data set [2], the Activity result is “Not Active”. In addition, the IC50 result in the data set with HepG2 (hepg2) is “Not Active”. Moreover, the “diameter of the inhibition zone (DIZ)” value in the data set with Candida albicans was found to be 28 mm; in the data set with Staphylococcus aureus [5], 21 mm. The OD in data set [3] came to 0.065. Besides, the Activity_index in the data set on Staphylococcus aureus [4] was found to be 95%.
For `N#C[Se]c1ccc(NC(=O)CCCC(=O)O)cc1`, the Activity entry in data set [1] is on record as “Active”; in [2], “Not Active”. In the data set with HepG2 (setting [8]), the concentration for half-maximal inhibition (IC50) was determined as 7 µM. The OD in data set [3] was determined as 0.068. In addition, the Activity_index with Staphylococcus aureus [4] was 91%. Besides, the “diameter of the inhibition zone (DIZ)” value with Staphylococcus aureus [5] came to 20 mm.
`N#C[Se]c1ccc(N2C(=O)CCCC2=O)cc1`: the Activity result in data set [1] is “Active”; in data set [2], “Not Active”. Further, the IC50 with HepG2 (setting [8]) amounted to 47 µM. Besides, the OD in data set [3] was 0.078.
As for `O=C(O)/C=C\C(=O)Nc1ccc([Se][Se]c2ccc(NC(=O)/C=C\C(=O)O)cc2)cc1`, the outcome in data set [1] and in data set [2] was Active. Further, the IC50 with HepG2 (setting [8]) is 3 µM. The OD in data set [3] turned out to be 0.089. Further, the Activity_index with Staphylococcus aureus [4] came to 95%. In addition, the “diameter of the inhibition zone (DIZ)” value in the data set with Staphylococcus aureus [5] was found to be 21 mm.
As for `O=C1C=CC(=O)N1c1ccc([Se][Se]c2ccc(N3C(=O)C=CC3=O)cc2)cc1`, the result in data set [1] and in [2] was Active. Further, the IC50 in the data set with HepG2 (setting [8]) was 13 µM. In [3], the OD stood at 0.055. Besides, the “diameter of the inhibition zone (DIZ)” value in the data set with Escherichia coli [6] turned out to be 7 mm. In addition, in the data set on Escherichia coli [7], the Activity_index was 29%.
For the compound `O=C(O)CCC(=O)Nc1ccc([Se][Se]c2ccc(NC(=O)CCC(=O)O)cc2)cc1`, the outcome in data set [1] and in data set [2] was Active. For the same compound, in the data set on HepG2 (hepg2), the IC50 entry was “Not Active”. The entries for the “diameter of the inhibition zone (DIZ)” value in the data set with Candida albicans and in the data set on Staphylococcus aureus [5] were 19 mm and 20 mm, respectively. Further, the OD in data set [3] is reported as 0.088. Further, in the data set on Staphylococcus aureus [4], the Activity_index was found to be 91%.
With `O=C1CCC(=O)N1c1ccc([Se][Se]c2ccc(N3C(=O)CCC3=O)cc2)cc1`, the Activity result was “Active” in data set [1] and “Not Active” in data set [2]. The IC50 in the data set with HepG2 (setting [8]) stood at 14 µM. Also, the OD in data set [3] turned out to be 0.074. In the data set with Staphylococcus aureus [4], the Activity_index was determined as 64%. Moreover, the “diameter of the inhibition zone (DIZ)” value with Staphylococcus aureus [5] was found to be 14 mm.
For `O=C(O)CCCC(=O)Nc1ccc([Se][Se]c2ccc(NC(=O)CCCC(=O)O)cc2)cc1`, the outcome in data set [1] and in data set [2] was Active. Besides, the IC50 with HepG2 (setting [8]) was 67 µM. The “diameter of the inhibition zone (DIZ)” value in the data set on Candida albicans amounted to 16 mm; in the data set with Staphylococcus aureus [5], 20 mm. In [3], the OD is listed as 0.083. For the same compound, in the data set on Staphylococcus aureus [4], the Activity_index stood at 91%.
On to `O=C1CCCC(=O)N1c1ccc([Se][Se]c2ccc(N3C(=O)CCCC3=O)cc2)cc1`, for which the Activity entry is recorded as “Active” in data set [1] and “Not Active” in [2]. Moreover, the IC50 in the data set with HepG2 (setting [8]) is 35 µM. For the same compound, the OD in data set [3] was 0.09. Besides, the Activity_index in the data set with Staphylococcus aureus [4] amounted to 90%. The “diameter of the inhibition zone (DIZ)” value in the data set with Staphylococcus aureus [5] is on record as 21 mm.
For `O=c1c2ccccc2[se]n1-c1ccc([Se][Se]c2ccc(-n3[se]c4ccccc4c3=O)cc2)cc1`, the Activity result is recorded as “Not Active” in [1] and “Active” in data set [2]. Further, the IC50 in the data set with HepG2 (setting [8]) came out at 40 µM. Moreover, the OD in [3] is recorded as 0.06.
Take `CC1(C)S[C@@H]2[C@H](NC(=O)[C@H](N)c3ccccc3)C(=O)N2[C@H]1C(=O)O` [AMPICILLIN]: the “diameter of the inhibition zone (DIZ)” value is listed as 24 mm with Escherichia coli [6] and 22 mm in the data set on Staphylococcus aureus [5].
`O=C1O[C@H]([C@@H](O)CO)C(O)=C1O` [ASCORBIC ACID]: the OD in data set [3] came to 0.062.
With `Clc1ccccc1C(c1ccccc1)(c1ccccc1)n1ccnc1` [CLOTRIMAZOLE], the “diameter of the inhibition zone (DIZ)” value in the data set on Candida albicans is listed as 28 mm.
As to `O=c1c2ccccc2[se]n1-c1ccccc1` [EBSELEN], the result in data set [1] and in data set [2] was Active.
Turning to `O=c1[nH]cc(F)c(=O)[nH]1` [FLUOROURACIL], the IC50 with HepG2 (setting [8]) amounted to 8 µM.

A word on the IC50: it is the concentration needed to halve the response being measured.
